Reference: ChEMBL document CHEMBL1255289, “In vitro antifungal activities of isavuconazole (BAL4815), voriconazole, and fluconazole against 1,007 isolates of zygomycete, Candida, Aspergillus, Fusarium, and Scedosporium species” (2008)
Values after ≈ are worked out from the molar mass of the structure shown.

Experiments:
Cunninghamella [1] = test: Antifungal activity against Cunninghamella isolates assessed as lowest compound concentration that produced complete inhibition of microbial growth after 24 hrs by CLSI M38-A procedure based assay; assay type: functional
Method in brief: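 Zygomycete isolates subcultured on potato dextrose or Sabouraud agar, then tested by CLSI M38-A broth microdilution. Drugs were serially diluted in plates at final 0.015–16 µg/ml and incubated at 35°C. Plates were read by eye at 24 h. MIC-0 was the lowest concentration giving complete growth inhibition.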

Aspergillus terreus [2] = test: Antifungal activity against Aspergillus terreus isolates by Etest; assay type: functional
Method in brief: (§1)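 Etest on RPMI agar with 2% glucose, swab-inoculated with the microdilution spore or yeast suspension taken before its 50-fold dilution. Plates were incubated at 35°C and read at 48 h. The MIC was the ellipse–scale intercept, raised to the next twofold dilution step.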

Absidia = test: Antifungal activity against Absidia isolates assessed as lowest compound concentration that produced slight growth or approximately 25% of that of growth control after 24 hrs by CLSI M38-A procedure based assay; assay type: functional
Method in brief: (§2)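 Clinical isolates were kept at –70°C as spore suspensions in sterile water and subcultured on potato dextrose or Sabouraud agar before testing. Broth microdilution used DMSO stocks in trays stored at –70°C, with final drug 0.015–16 µg/ml.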

Candida parapsilosis [3] = test: Antifungal activity against Candida parapsilosis isolates after 48 hrs by CLSI M27-A2 procedure based assay; assay type: functional
Method in brief: (§3)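 Candida isolates tested by CLSI M27-A2 broth microdilution at final 0.015–16 µg/ml, or 0.125–128 µg/ml for the comparator azole. Incubation was at 35°C with a visual read at 48 h. MIC-2 was the lowest concentration giving a prominent turbidity drop, about 50% growth inhibition.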

Lomentospora prolificans = test: Antifungal activity against Scedosporium prolificans isolates by Etest; assay type: functional; method in brief: as §1
Aspergillus niger = test: Antifungal activity against Aspergillus niger isolates after 48 hrs by CLSI M38-A procedure based assay; assay type: functional
Method in brief: (§4)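 Aspergillus isolates tested by CLSI M38-A broth microdilution at final 0.015–16 µg/ml and 35°C. Plates were read macroscopically at 48 h. The MIC was the lowest concentration producing complete inhibition of growth (MIC-0).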

Aspergillus terreus [4] = test: Antifungal activity against Aspergillus terreus isolates after 48 hrs by CLSI M38-A procedure based assay; assay type: functional; method in brief: as §4
Pichia kudriavzevii = test: Antifungal activity against Candida krusei isolates by Etest; assay type: functional; method in brief: as §1
Syncephalastrum [5] = test: Antifungal activity against Syncephalastrum isolates by Etest; assay type: functional
Method in brief: (§5)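 Etest. The spore inoculum used for microdilution, taken before the 50-fold dilution, was swabbed onto RPMI agar with 2% glucose, strips applied, and plates held at 35°C and read at 24 h. The MIC was where the inhibition ellipse met the strip scale, rounded up to the next twofold dilution.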

Scedosporium apiospermum = test: Antifungal activity against Scedosporium apiospermum isolates by Etest; assay type: functional; method in brief: as §1
Candida = test: Antifungal activity against Candida sp. isolates after 48 hrs by CLSI M27-A2 procedure based assay; assay type: functional
Method in brief: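 Candida isolates were stored at –70°C as yeast suspensions and subcultured on potato dextrose or Sabouraud agar before use. Broth microdilution used DMSO drug stocks, with final well concentrations of 0.015–16 or 0.125–128 µg/ml depending on the azole. Plates were incubated at 35°C and read macroscopically at 48 h. MIC-2 was the lowest concentration giving a prominent turbidity decrease (~50% growth inhibition).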

Fusarium [6] = test: Antifungal activity against Fusarium sp. isolates assessed as lowest compound concentration that produced complete inhibition of microbial growth by CLSI M38-A procedure based assay
Cunninghamella [7] = test: Antifungal activity against Cunninghamella isolates assessed as lowest compound concentration that produced slight growth or approximately 25% of that of growth control after 24 hrs by CLSI M38-A procedure based assay; assay type: functional; method in brief: as §2
Nakaseomyces glabratus [8] = test: Antifungal activity against Candida glabrata isolates after 48 hrs by CLSI M27-A2 procedure based assay; assay type: functional; method in brief: as §3
Nakaseomyces glabratus [9] = test: Antifungal activity against Candida glabrata isolates by Etest; assay type: functional; method in brief: as §1
Candida parapsilosis [10] = test: Antifungal activity against Candida parapsilosis isolates by Etest; assay type: functional; conditions: Lodderomyces parapsilosis; method in brief: as §1
Candida albicans [11] = test: Antifungal activity against Candida albicans isolates after 48 hrs by CLSI M27-A2 procedure based assay; assay type: functional; method in brief: as §3
Aspergillus fumigatus [12] = test: Antifungal activity against Aspergillus fumigatus isolates after 48 hrs by CLSI M38-A procedure based assay; assay type: functional; method in brief: as §4
Syncephalastrum [13] = test: Antifungal activity against Syncephalastrum isolates assessed as lowest compound concentration that produced slight growth or approximately 25% of that of growth control after 24 hrs by CLSI M38-A procedure based assay; assay type: functional; method in brief: as §2
Fusarium [14] = test: Antifungal activity against Fusarium sp. isolates assessed as lowest compound concentration that produced complete inhibition of microbial growth after 24 hrs by CLSI M38-A procedure based assay; assay type: functional
Candida albicans [15] = test: Antifungal activity against Candida albicans isolates by Etest; assay type: functional; method in brief: as §1
Candida tropicalis = test: Antifungal activity against Candida tropicalis isolates by Etest; assay type: functional; method in brief: as §1
Cunninghamella [16] = test: Antifungal activity against Cunninghamella isolates by Etest; assay type: functional; method in brief: as §5
Fusarium [17] = test: Antifungal activity against Fusarium sp. isolates by Etest; assay type: functional; method in brief: as §1
Aspergillus fumigatus [18] = test: Antifungal activity against Aspergillus fumigatus isolates by Etest; assay type: functional; method in brief: as §1
[19] = Lodderomyces parapsilosis, 48 h

C[C@@H](c1nc(-c2ccc(C#N)cc2)cs1)[C@](O)(Cn1cncn1)c1cc(F)ccc1F [ISAVUCONAZOLE]
MIC (Cunninghamella [1]): 2 µg/mL (≈ 4.57 µM) | MIC50 (Aspergillus terreus [2]): 0.38 µg/mL (≈ 0.869 µM) | MIC90 (Aspergillus terreus [2]): 0.5 µg/mL (≈ 1.14 µM) | MIC (Absidia): 0.5 µg/mL (≈ 1.14 µM) | MFC50 (Candida parapsilosis [3]): 4 µg/mL (≈ 9.14 µM) | MFC90 (Candida parapsilosis [3]): 16 µg/mL (≈ 36.6 µM) | MFC (Candida parapsilosis [3]; [19]): 0.03 µg/mL (≈ 0.0686 µM) | MIC (Candida parapsilosis [3]; [19]): < 0.015 µg/mL | MIC50 (Candida parapsilosis [3]; [19]): < 0.015 µg/mL | MIC90 (Candida parapsilosis [3]; [19]): 0.03 µg/mL (≈ 0.0686 µM) | MIC50 (Lomentospora prolificans): > 32 µg/mL | MIC90 (Lomentospora prolificans): > 32 µg/mL | MFC50 (Aspergillus niger): 1 µg/mL (≈ 2.29 µM) | MFC90 (Aspergillus niger): 2 µg/mL (≈ 4.57 µM) | MFC (Aspergillus niger; Aspergillus niger, 48 h): 0.25 µg/mL (≈ 0.571 µM) | MIC50 (Aspergillus niger; Aspergillus niger, 48 h): 1 µg/mL (≈ 2.29 µM) | MIC90 (Aspergillus niger; Aspergillus niger, 48 h): 2 µg/mL (≈ 4.57 µM) | MFC50 (Aspergillus terreus [4]): 1 µg/mL (≈ 2.29 µM) | MFC90 (Aspergillus terreus [4]): 1 µg/mL (≈ 2.29 µM) | MFC (Aspergillus terreus [4]; Aspergillus terreus, 48 h): 0.25 µg/mL (≈ 0.571 µM) | MIC50 (Aspergillus terreus [4]; Aspergillus terreus, 48 h): 1 µg/mL (≈ 2.29 µM) | MIC90 (Aspergillus terreus [4]; Aspergillus terreus, 48 h): 1 µg/mL (≈ 2.29 µM) | MIC (Pichia kudriavzevii): 0.012 µg/mL (≈ 0.0274 µM) | MIC (Syncephalastrum [5]): 0.25 µg/mL (≈ 0.571 µM) | MIC (Scedosporium apiospermum): > 32 µg/mL | MFC (Candida): 0.003 µg/mL (≈ 0.00686 µM) | MIC (Candida): > 0.015 µg/mL | MFC90 (Fusarium [6]): >16 µg/mL | MIC (Cunninghamella [7]): 0.5 µg/mL (≈ 1.14 µM) | MFC50 (Nakaseomyces glabratus [8]): 16 µg/mL (≈ 36.6 µM) | MFC90 (Nakaseomyces glabratus [8]): >16 µg/mL | MFC (Nakaseomyces glabratus [8]; Nakaseomyces glabratus, 48 h): 0.03 µg/mL (≈ 0.0686 µM) | MIC50 (Nakaseomyces glabratus [8]; Nakaseomyces glabratus, 48 h): 0.25 µg/mL (≈ 0.571 µM) | MIC90 (Nakaseomyces glabratus [8]; Nakaseomyces glabratus, 48 h): 1 µg/mL (≈ 2.29 µM) | MIC50 (Nakaseomyces glabratus [9]): 0.094 µg/mL (≈ 0.215 µM) | MIC90 (Nakaseomyces glabratus [9]): 0.38 µg/mL (≈ 0.869 µM) | MIC50 (Candida parapsilosis [10]): 0.004 µg/mL (≈ 0.00914 µM) | MIC90 (Candida parapsilosis [10]): 0.023 µg/mL (≈ 0.0526 µM) | MFC50 (Candida albicans [11]): >16 µg/mL | MFC90 (Candida albicans [11]): >16 µg/mL | MFC (Candida albicans [11]; Candida albicans, 48 h): 0.03 µg/mL (≈ 0.0686 µM) | MIC50 (Candida albicans [11]; Candida albicans, 48 h): 0.03 µg/mL (≈ 0.0686 µM) | MIC90 (Candida albicans [11]; Candida albicans, 48 h): < 0.015 µg/mL | MFC50 (Aspergillus fumigatus [12]): 1 µg/mL (≈ 2.29 µM) | MFC90 (Aspergillus fumigatus [12]): 1 µg/mL (≈ 2.29 µM) | MFC (Aspergillus fumigatus [12]; Aspergillus fumigatus, 48 h): 0.125 µg/mL (≈ 0.286 µM) | MIC50 (Aspergillus fumigatus [12]; Aspergillus fumigatus, 48 h): 1 µg/mL (≈ 2.29 µM) | MIC90 (Aspergillus fumigatus [12]; Aspergillus fumigatus, 48 h): 1 µg/mL (≈ 2.29 µM) | MIC (Syncephalastrum [13]): 0.125 µg/mL (≈ 0.286 µM) | MFC50 (Fusarium [14]): >16 µg/mL | MFC (Fusarium [14]; Fusarium, 24 h): 4 µg/mL (≈ 9.14 µM) | MIC50 (Fusarium [14]; Fusarium, 24 h): 16 µg/mL (≈ 36.6 µM) | MIC90 (Fusarium [14]; Fusarium, 24 h): > 16 µg/mL | MIC50 (Candida albicans [15]): 0.004 µg/mL (≈ 0.00914 µM) | MIC90 (Candida albicans [15]): 0.015 µg/mL (≈ 0.0343 µM) | MIC (Candida tropicalis): 0.003 µg/mL (≈ 0.00686 µM) | MIC50 (Candida tropicalis): 0.015 µg/mL (≈ 0.0343 µM) | MIC90 (Candida tropicalis): 0.125 µg/mL (≈ 0.286 µM) | MIC (Cunninghamella [16]): 0.38 µg/mL (≈ 0.869 µM) | MIC (Fusarium [17]): 0.38 µg/mL (≈ 0.869 µM) | MIC50 (Fusarium [17]): > 32 µg/mL | MIC90 (Fusarium [17]): > 32 µg/mL | MIC (Aspergillus fumigatus [18]): 0.047 µg/mL (≈ 0.107 µM) | MIC50 (Aspergillus fumigatus [18]): 0.25 µg/mL (≈ 0.571 µM) | MIC90 (Aspergillus fumigatus [18]): 0.5 µg/mL (≈ 1.14 µM)
